How the values were obtained:
Botrytis cinerea [1] = assay: Fungicidal activity against Botryotinia fuckeliana infected in drug-pretreated cucumber two seeded leaves assessed as decrease in disease index at 500 ug/ml (acetone Rvb = 1.53 +/-0.21%); format: functional
Procedure, shortened: (§1)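 Greenhouse cucumber assay. Fungi kept on PDA at 4 °C and cultured at 24 ± 1 °C. Plants at the two-seed-leaf stage had leaves hand-sprayed at 500 μg/mL, then were inoculated and held at 24 ± 1 °C, >80% RH. Efficacy = (CK − PT)/CK × 100, from average disease indices.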

Rhizoctonia solani [2] = assay: Fungicidal activity against Rhizoctonia solani infected drug-pretreated cucumber two seeded leaves assessed as decrease in disease index at 500 ug/ml (acetone Rvb = 2.22 +/-0.79%); format: functional; procedure, shortened: as §1
Corynespora cassiicola [3] = assay: Fungicidal activity against Corynespora cassiicola infected in drug-pretreated cucumber two seeded leaves assessed as decrease in disease index at 500 ug/ml (acetone Rvb = 5.23 +/-0.88%); format: functional; procedure, shortened: as §1
Cladosporium cucumerinum [4] = assay: Fungicidal activity against Cladosporium cucumerinum infected drug-pretreated cucumber two seeded leaves assessed as decrease in disease index at 500 ug/ml (acetone Rvb = 3.18 +/-0.75%); format: functional; procedure, shortened: as §1
Corynespora cassiicola [5] = assay: Fungicidal activity against Corynespora cassiicola infected in drug-pretreated cucumber two seeded leaves assessed as decrease in disease index at 75% WP formulation (acetone Rvb = 5.23 +/-0.88%); format: functional; procedure, shortened: as §1
Cladosporium cucumerinum [6] = assay: Fungicidal activity against Cladosporium cucumerinum infected drug-pretreated cucumber two seeded leaves assessed as decrease in disease index at 40% EC formulation (acetone Rvb = 3.18 +/-0.75%)
Botrytis cinerea [7] = assay: Fungicidal activity against Botryotinia fuckeliana infected in drug-pretreated cucumber two seeded leaves assessed as decrease in disease index at 40% SC formulation (acetone Rvb = 1.53 +/-0.21%); format: functional; procedure, shortened: as §1
Rhizoctonia solani [8] = assay: Fungicidal activity against Rhizoctonia solani infected drug-pretreated cucumber two seeded leaves assessed as decrease in disease index at 3% AS formulation (acetone Rvb = 2.22 +/-0.79%); format: functional; procedure, shortened: as §1

O=C(N/N=C/c1ccc(Cl)cc1)c1ccc(-c2ccccc2F)o1
Efficacy (Botrytis cinerea [1]): 27% | Efficacy (Rhizoctonia solani [2]): -5.2% | Efficacy (Corynespora cassiicola [3]): -3.05% | Efficacy (Cladosporium cucumerinum [4]): 37.3%

O=C(N/N=C/c1ccccc1)c1ccc(-c2ccc(Cl)cc2)o1
Efficacy (Botrytis cinerea [1]): 11% | Efficacy (Rhizoctonia solani [2]): 10.2% | Efficacy (Corynespora cassiicola [3]): 50.78% | Efficacy (Cladosporium cucumerinum [4]): -8.1%

O=C(N/N=C/c1ccccc1Cl)c1ccc(-c2ccc(F)cc2)o1
Efficacy (Botrytis cinerea [1]): 72% | Efficacy (Rhizoctonia solani [2]): 8% | Efficacy (Corynespora cassiicola [3]): 13.87% | Efficacy (Cladosporium cucumerinum [4]): -22%

O=[N+]([O-])c1ccccc1-c1ccc(-c2nnc(-c3ccc(Cl)cc3)o2)o1
Efficacy (Botrytis cinerea [1]): -30.02% | Efficacy (Rhizoctonia solani [2]): 94.38% | Efficacy (Corynespora cassiicola [3]): 15.17% | Efficacy (Cladosporium cucumerinum [4]): 17.2%

COc1ccc(-c2nnc(-c3ccc(-c4ccccc4[N+](=O)[O-])o3)o2)cc1
Efficacy (Botrytis cinerea [1]): 92.68% | Efficacy (Rhizoctonia solani [2]): 48.48% | Efficacy (Corynespora cassiicola [3]): 48.61% | Efficacy (Cladosporium cucumerinum [4]): 15%

CCOc1ccc(-c2nnc(-c3ccc(-c4ccccc4[N+](=O)[O-])o3)o2)cc1
Efficacy (Botrytis cinerea [1]): 33.75% | Efficacy (Rhizoctonia solani [2]): 65.58% | Efficacy (Corynespora cassiicola [3]): 74.71% | Efficacy (Cladosporium cucumerinum [4]): 8.89%

COc1ccc(-c2nnc(-c3ccc(-c4ccc([N+](=O)[O-])cc4)o3)o2)cc1
Efficacy (Botrytis cinerea [1]): 47.83% | Efficacy (Rhizoctonia solani [2]): -3.97% | Efficacy (Corynespora cassiicola [3]): 10.59% | Efficacy (Cladosporium cucumerinum [4]): 12.35%

CCOc1ccc(-c2nnc(-c3ccc(-c4ccc([N+](=O)[O-])cc4)o3)o2)cc1
Efficacy (Botrytis cinerea [1]): 77.78% | Efficacy (Rhizoctonia solani [2]): 63.47% | Efficacy (Corynespora cassiicola [3]): 25.49% | Efficacy (Cladosporium cucumerinum [4]): 16.48%

Fc1ccc(-c2ccc(-c3nnc(-c4ccccc4Cl)o3)o2)cc1
Efficacy (Botrytis cinerea [1]): 76.52% | Efficacy (Rhizoctonia solani [2]): 25.54% | Efficacy (Corynespora cassiicola [3]): 27.94% | Efficacy (Cladosporium cucumerinum [4]): 7.78%

O=C(N/N=C/c1ccc(Br)cc1)c1ccc(-c2ccccc2Cl)o1
Efficacy (Botrytis cinerea [1]): 91.76% | Efficacy (Rhizoctonia solani [2]): 57.85% | Efficacy (Corynespora cassiicola [3]): 28.79% | Efficacy (Cladosporium cucumerinum [4]): 19.75%

CC(=O)N1N=C(c2ccc(-c3ccc(Cl)cc3)o2)OC1c1ccccc1 (stereo not drawn)
Efficacy (Botrytis cinerea [1]): 70.71% | Efficacy (Rhizoctonia solani [2]): 69.09% | Efficacy (Corynespora cassiicola [3]): 35.29% | Efficacy (Cladosporium cucumerinum [4]): 45.61%

CC(=O)N1N=C(c2ccc(-c3ccccc3Cl)o2)OC1c1ccc(Br)cc1 (stereo not drawn)
Efficacy (Botrytis cinerea [1]): 23.23% | Efficacy (Rhizoctonia solani [2]): 14.3% | Efficacy (Corynespora cassiicola [3]): 32.03% | Efficacy (Cladosporium cucumerinum [4]): 16.67%

CC(=O)N1N=C(c2ccc(-c3ccccc3F)o2)OC1c1ccc(Cl)cc1 (stereo not drawn)
Efficacy (Botrytis cinerea [1]): 18.89% | Efficacy (Rhizoctonia solani [2]): 66.28% | Efficacy (Corynespora cassiicola [3]): 28.85% | Efficacy (Cladosporium cucumerinum [4]): 31.11%

CC(=O)N1N=C(c2ccc(-c3ccc(F)cc3)o2)OC1c1ccccc1Cl (stereo not drawn)
Efficacy (Botrytis cinerea [1]): 76.28% | Efficacy (Rhizoctonia solani [2]): 31.03% | Efficacy (Corynespora cassiicola [3]): 28.72% | Efficacy (Cladosporium cucumerinum [4]): 40%

CCC(=O)N1N=C(c2ccc(-c3ccccc3Cl)o2)OC1c1ccc(Br)cc1 (stereo not drawn)
Efficacy (Botrytis cinerea [1]): 13.91% | Efficacy (Rhizoctonia solani [2]): 63.87% | Efficacy (Corynespora cassiicola [3]): 41.18% | Efficacy (Cladosporium cucumerinum [4]): 23.98%

CCC(=O)N1N=C(c2ccc(-c3ccc(F)cc3)o2)OC1c1ccccc1Cl (stereo not drawn)
Efficacy (Botrytis cinerea [1]): -24.9% | Efficacy (Rhizoctonia solani [2]): 52.33% | Efficacy (Corynespora cassiicola [3]): 46.75% | Efficacy (Cladosporium cucumerinum [4]): 31.48%

O=C(NNC(=O)c1ccc(-c2ccccc2Cl)o1)c1ccc(Br)cc1
Efficacy (Botrytis cinerea [1]): 24.64% | Efficacy (Rhizoctonia solani [2]): 49.42% | Efficacy (Corynespora cassiicola [3]): 8.24% | Efficacy (Cladosporium cucumerinum [4]): 14.2%

Cc1ccc(C(=O)NNC(=O)c2ccc(-c3ccc(Cl)cc3)o2)cc1
Efficacy (Botrytis cinerea [1]): 4.35% | Efficacy (Rhizoctonia solani [2]): 19.8% | Efficacy (Corynespora cassiicola [3]): 50.87% | Efficacy (Cladosporium cucumerinum [4]): 29.8%

O=C(NNC(=O)c1ccc(-c2ccccc2[N+](=O)[O-])o1)c1ccc(Cl)cc1
Efficacy (Botrytis cinerea [1]): 79.58% | Efficacy (Rhizoctonia solani [2]): 95.56% | Efficacy (Corynespora cassiicola [3]): 66.09% | Efficacy (Cladosporium cucumerinum [4]): 14.44%

COc1ccc(C(=O)NNC(=O)c2ccc(-c3ccccc3[N+](=O)[O-])o2)cc1
Efficacy (Botrytis cinerea [1]): 35.5% | Efficacy (Rhizoctonia solani [2]): 56.45% | Efficacy (Corynespora cassiicola [3]): 28.35% | Efficacy (Cladosporium cucumerinum [4]): 2.61%

CCOc1ccc(C(=O)NNC(=O)c2ccc(-c3ccccc3[N+](=O)[O-])o2)cc1
Efficacy (Botrytis cinerea [1]): -43.27% | Efficacy (Rhizoctonia solani [2]): 78.93% | Efficacy (Corynespora cassiicola [3]): 18.82% | Efficacy (Cladosporium cucumerinum [4]): 10%

COc1ccc(C(=O)NNC(=O)c2ccc(-c3ccc([N+](=O)[O-])cc3)o2)cc1
Efficacy (Botrytis cinerea [1]): 29.9% | Efficacy (Rhizoctonia solani [2]): 24.45% | Efficacy (Corynespora cassiicola [3]): 36.36% | Efficacy (Cladosporium cucumerinum [4]): 57.89%

CCOc1ccc(C(=O)NNC(=O)c2ccc(-c3ccc([N+](=O)[O-])cc3)o2)cc1
Efficacy (Botrytis cinerea [1]): 79.13% | Efficacy (Rhizoctonia solani [2]): 71.9% | Efficacy (Corynespora cassiicola [3]): 38.24% | Efficacy (Cladosporium cucumerinum [4]): 28.35%

O=C(NNC(=O)c1ccccc1Cl)c1ccc(-c2ccc(F)cc2)o1
Efficacy (Botrytis cinerea [1]): 89.57% | Efficacy (Rhizoctonia solani [2]): 69.35% | Efficacy (Corynespora cassiicola [3]): 34.26% | Efficacy (Cladosporium cucumerinum [4]): 30.32%

Clc1ccccc1-c1ccc(-c2nnc(-c3ccc(Br)cc3)o2)o1
Efficacy (Botrytis cinerea [1]): -2.61% | Efficacy (Rhizoctonia solani [2]): -1.16% | Efficacy (Corynespora cassiicola [3]): 90.59% | Efficacy (Cladosporium cucumerinum [4]): 17.9%

Cc1ccc(-c2nnc(-c3ccc(-c4ccc(Cl)cc4)o3)o2)cc1
Efficacy (Botrytis cinerea [1]): 42.38% | Efficacy (Rhizoctonia solani [2]): 24.13% | Efficacy (Corynespora cassiicola [3]): 28.24% | Efficacy (Cladosporium cucumerinum [4]): 5.85%

N#Cc1c(Cl)c(Cl)c(Cl)c(C#N)c1Cl [CHLOROTHALONIL]
Efficacy (Corynespora cassiicola [5]): 93.53%

C[Si](Cn1cncn1)(c1ccc(F)cc1)c1ccc(F)cc1 [FLUSILAZOLE]
Efficacy (Cladosporium cucumerinum [6]): 95.56%

Cc1cc(C)nc(Nc2ccccc2)n1 [PYRIMETHANIL]
Efficacy (Botrytis cinerea [7]): 69.57%

OCC1=C[C@H](N[C@H]2C[C@H](CO)[C@@H](O[C@@H]3O[C@H](CO)[C@@H](O)[C@H](O)[C@H]3O)[C@H](O)[C@H]2O)[C@H](O)[C@@H](O)[C@@H]1O [VALIDAMYCIN]
Efficacy (Rhizoctonia solani [8]): 93.68%

Reference: ChEMBL document CHEMBL3045525, “Synthesis and fungicidal activity of novel 2,5-disubstituted-1,3,4-oxadiazole derivatives” (2012)
